Measured values reported in ChEMBL document CHEMBL1125369, “Synthesis, absolute configuration, stereoselectivity, and receptor selectivity of (alpha R, beta S)-alpha,beta-dimethylhistamine, a novel high potent histamine H3 receptor agonist” (J Med Chem, 1992).

Assays:
Cavia porcellus [1] = species: Cavia porcellus; assay: H2 agonistic activity by taking spontaneously beating guinea pig right atrium; type: functional, Cardiac atrium
Procedure, shortened: (§1)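 Right atrium from male guinea pigs (350–500 g), spontaneously beating, in McEvan's solution at 32.5 °C gassed with O2/5% CO2; 1 h equilibration. Beating rate recorded with a heart frequency meter. Cumulative histamine standard curve (10⁻⁷–10⁻⁵ M bath) run first; after washing, full curve of test agonist. One test per preparation, 3–4 experiments; EC50 mean ± sem (Sachs).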

Cavia porcellus [2] = species: Cavia porcellus; assay: H1 agonistic activity by taking guinea pig ileum contraction; type: functional
Procedure, shortened: (§2)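 Male guinea pigs (350–500 g); 3 cm ileum pieces in Tyrode solution at 37 °C, gassed with O2 containing 5% CO2. Isotonic recording of contraction. A histamine standard curve is run first, with geometrically increasing bath concentrations up to maximal contraction. After washing, a cumulative concentration-response curve of the test agonist follows. Three or four experiments; EC50 as mean ± sem by the method of Sachs.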

Rattus norvegicus [3] = species: Rattus norvegicus; assay: H3 agonistic activity against K+ induced histamine in slices of rat brain cortex.; type: functional
Procedure, shortened: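 Cortical slices (0.3 mm) from male Wistar rats (170–190 g), preloaded 30 min with [³H]-L-histidine (0.3 μM) and washed. Agonist added 5 min before depolarization; slices (2–3 mg protein) incubated 2 min at 37 °C with 2 or 30 mM KCl (final). Stopped by rapid centrifugation; [³H]histamine in tissue and medium quantified. 3–4 experiments; EC50 mean ± sem (Parker and Waud).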

[4] = target: Histamine H2 receptor (Cavia porcellus) (UniProt P47747); assay: Intrinsic activity against histamine H2 receptor in guinea pig right atrium; type: tissue-based; settings: Cardiac atrium; procedure, shortened: as §1
Histamine H2 receptor (Cavia porcellus), sequence (P47747 whole entry): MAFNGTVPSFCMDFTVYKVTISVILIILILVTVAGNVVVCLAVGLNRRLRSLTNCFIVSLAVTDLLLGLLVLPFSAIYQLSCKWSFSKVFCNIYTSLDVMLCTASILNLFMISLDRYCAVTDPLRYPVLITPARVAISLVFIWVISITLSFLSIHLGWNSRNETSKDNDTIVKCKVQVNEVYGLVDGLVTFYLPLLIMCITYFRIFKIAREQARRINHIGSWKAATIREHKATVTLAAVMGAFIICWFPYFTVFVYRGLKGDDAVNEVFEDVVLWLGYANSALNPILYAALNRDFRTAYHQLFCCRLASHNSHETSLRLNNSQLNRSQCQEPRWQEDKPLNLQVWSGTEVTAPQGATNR

[5] = target: Histamine H1 receptor (Cavia porcellus) (UniProt P31389); assay: Intrinsic activity against histamine H1 receptor in guinea pig ileum; type: tissue-based; procedure, shortened: as §2
Histamine H1 receptor (Cavia porcellus), sequence (P31389 whole entry): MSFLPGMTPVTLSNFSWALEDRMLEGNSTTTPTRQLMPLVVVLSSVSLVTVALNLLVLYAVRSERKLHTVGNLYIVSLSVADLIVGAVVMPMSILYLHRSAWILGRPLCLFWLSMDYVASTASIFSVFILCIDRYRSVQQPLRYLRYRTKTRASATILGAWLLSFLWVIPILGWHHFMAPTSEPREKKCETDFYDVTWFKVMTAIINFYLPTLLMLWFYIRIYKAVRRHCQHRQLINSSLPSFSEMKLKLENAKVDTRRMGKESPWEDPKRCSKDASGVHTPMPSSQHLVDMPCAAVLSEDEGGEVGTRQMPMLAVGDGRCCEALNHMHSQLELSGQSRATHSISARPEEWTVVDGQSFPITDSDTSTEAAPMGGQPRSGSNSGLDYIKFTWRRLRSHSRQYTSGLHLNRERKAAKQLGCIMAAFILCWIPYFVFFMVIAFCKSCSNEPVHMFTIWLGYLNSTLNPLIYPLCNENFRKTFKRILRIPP

Cavia porcellus [6] = species: Cavia porcellus; assay: In vitro H1 agonistic activity by taking guinea pig ileum contraction
Cavia porcellus [7] = species: Cavia porcellus; assay: In vitro H2 agonistic activity by taking spontaneously beating guinea pig right atrium; settings: Cardiac atrium
Rattus norvegicus [8] = species: Rattus norvegicus; assay: In vitro H3 agonistic activity against K+ induced histamine in slices of rat brain cortex.
[9] = Kinetic constant Km value of the enzyme; type: ADME
Procedure, shortened: (§3)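 Histamine N-methyltransferase purified from rat kidney. Increasing substrate concentrations incubated 1 h at 25 °C with unlabeled plus [³H]-S-adenosylmethionine (5 μM final). Stopped with perchloric acid (0.4 N final), then NaOH (1 N final). [³H]-τ-methylhistamine extracted into toluene-isoamyl alcohol (3 + 2) and counted by liquid scintillation.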

[10] = Kinetic constant Vmax value of the enzyme; type: ADME; procedure, shortened: as §3
[11] = Cavia porcellus, Cardiac atrium, read-out: EC50
[12] = Cavia porcellus, Ileum, read-out: EC50

Row | SMILES | EC50 (Cavia porcellus [1]) | EC50 (Cavia porcellus [2]) | EC50 (Cavia porcellus [1]; [11]) | EC50 (Cavia porcellus [2]; [12]) | Intrinsic activity [4] | EC50 (Rattus norvegicus [3]; Rattus norvegicus) | Intrinsic activity [5] | further results
1 | C[C@@H](N)[C@@H](C)c1c[nH]cn1 (relative stereo) | Not Active | Not Active | – | – | – | – | – | EC50 (Rattus norvegicus [3]): 190 nM
2 | CC(N)C(C)c1c[nH]cn1 (stereo unspecified) | – | – | 940000 nM | 180000 nM | 0.66 | 12 nM | 0.94 | –
3 | NCCc1c[nH]cn1 [HISTAMINE] | – | – | – | – | 1 | – | 1 | EC50 (Cavia porcellus [6]): 140 nM; EC50 (Cavia porcellus [7]): 1000 nM; EC50 (Rattus norvegicus [8]): […]
4 | C[C@H](N)[C@@H](C)c1c[nH]cn1 (relative stereo) | Not Active | Not Active | – | – | – | 6.2 nM | – | –
5 | Br.Br.C[C@@H](N)[C@@H](C)c1c[nH]cn1 | Not Active | Not Active | – | – | – | 350 nM | – | –
6 | Br.Br.C[C@H](N)[C@H](C)c1c[nH]cn1 | – | – | 410000 nM | 420000 nM | 0.86 | 3.4 nM | 0.56 | Km [9]: 2.8 µM; Vmax [10]: 1.7 nM/h/mg
